Results on 26 compounds are retold here after ChEMBL document CHEMBL2380217, “Design, synthesis, and biological evaluation of aminoalkylindole derivatives as cannabinoid receptor ligands with potential for treatment of alcohol abuse” (J Med Chem, 2013).

Activity calls are given as the source filed them. The rule behind the calls is not given here.

In series [1] the target is Cannabinoid receptor 1 (Mus musculus) (UniProt P47746). The experiment in a line: Agonist activity at CB1 receptor in mouse Neuro2a cells assessed as inhibition of forskolin-stimulated adenylyl cyclase activity at 10 uM after 15 mins by liquid scintillation spectrophotometry. It is filed as functional, cell-based. An outline of the steps:
(§1)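 Neuro2A-WT (endogenous CB1), CHO-hCB2 or CHO-WT cells, 4 million per well, attached overnight. Labelled 4 h at 37 °C with [3H]adenine 2.5 μCi/mL plus 0.5 mM IBMX. Then 15 min at 37 °C in KRH buffer with 0.5 mM IBMX, 10 μM forskolin, and vehicle (0.2% ethanol) or compound (0.1 nM–10 μM), triplicate. Stopped with HCl; [3H]cAMP isolated on acidic alumina, counted by scintillation. Expressed as % of vehicle cAMP. Antagonist added 5 min before agonist.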

Series [2] has as its target Cannabinoid receptor 2 (Mus musculus) (UniProt P47936). The experiment in a line: Displacement of [3H]CP-55940 from mouse […] CB2 receptor at 1 uM after 90 mins by scintillation counting analysis. It is filed as tissue-based. The method in brief: (§2)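 Buffer: 50 mM Tris, 0.05% BSA, 0.1% ethanol; triplicate. Non-specific binding with 10 μM WIN-55,212-2. Bound ligand collected by GF/B filtration and counted by liquid scintillation. Specific binding expressed as % of that without competitor.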
In general terms: Loss of bound radioactivity is the signal in a displacement assay; it reports binding, not function.

Series [3] concerns the target T1, Cannabinoid receptor 2 (Homo sapiens, UniProt P34972). Briefly: Agonist activity at human CB2 receptor transfected in CHO cells assessed as inhibition of forskolin-stimulated adenylyl cyclase activity at 10 uM after 15 mins by liquid scintillation spectrophotometry. It is filed as functional, cell-based. The method in brief:
as §1

In series [4] the target is Cannabinoid receptor 1 (Mus musculus) (UniProt P47746). The experiment in a line: Displacement of [3H]CP-55940 from mouse brain CB1 receptor at 1 uM after 90 mins by scintillation counting analysis. It is filed as tissue-based. An outline of the steps: as §2
Cannabinoid receptor 1 (Mus musculus), sequence (P47746 whole entry): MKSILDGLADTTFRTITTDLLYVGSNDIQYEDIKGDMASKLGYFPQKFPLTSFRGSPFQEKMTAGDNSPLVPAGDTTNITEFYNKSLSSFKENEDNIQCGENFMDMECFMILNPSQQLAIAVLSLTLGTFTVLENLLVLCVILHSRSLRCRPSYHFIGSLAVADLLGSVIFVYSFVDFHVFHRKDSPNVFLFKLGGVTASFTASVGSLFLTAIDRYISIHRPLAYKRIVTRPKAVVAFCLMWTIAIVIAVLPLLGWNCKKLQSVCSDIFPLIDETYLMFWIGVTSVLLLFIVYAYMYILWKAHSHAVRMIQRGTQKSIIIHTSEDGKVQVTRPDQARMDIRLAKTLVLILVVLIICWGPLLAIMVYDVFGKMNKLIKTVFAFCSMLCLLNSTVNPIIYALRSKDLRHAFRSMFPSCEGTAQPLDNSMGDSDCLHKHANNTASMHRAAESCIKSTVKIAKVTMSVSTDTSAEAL
Series [5] concerns CHO. Briefly: Effect on adenylyl cyclase activity in wild type CHO cells at 10 uM. It is filed as cell-based. The settings on record: Cricetulus griseus. An outline of the steps:
as §1

Series [6] relates to Mus musculus. The experiment in a line: Reduction in ethyl alcohol preference in Swiss mouse at 10 mg/kg, ip for 10 days. On the set-up: dose 10 mg/kg. The format is functional, organism-based. An outline of the steps: (§3)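 Male NIH Swiss mice in a two-bottle home-cage choice, 10% (v/v) ethanol vs water, 24 h access. Intake read twice weekly and bottle positions switched. Preference = ethanol/total fluid × 100. After stable baseline (<10% variation over 3 days), 10 mg/kg i.p. daily for 10 days. Vehicle: 8% Tween/92% water, given for 10 days. Body weight tracked.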

Series [7] concerns Mus musculus. The experiment in a line: Toxicity in Swiss mouse assessed as alteration in total fluid intake at 10 mg/kg, ip for 10 days. It is filed as organism-based. On the set-up: dose 10 mg/kg, route intraperitoneal. The settings on record: in vivo, 240 h. The method in brief: as §3
The test system of series [8] is Mus musculus. The experiment in a line: Inhibition of ethyl alcohol-induced conditioned place preference in Swiss mouse at 10 mg/kg, ip administered 1 hr prior to ethyl alcohol pairing. It is filed as functional, organism-based. On the set-up: dose 10 mg/kg. An outline of the steps:
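Male NIH Swiss mice in 3-compartment chambers. 30-min pre-test to find preferred side. Then Mon–Thu daily: saline in the preferred side (30 min) and, ~4 h later, 2 g/kg ethanol in the non-preferred side (30 min). Compound 10 mg/kg given 1 h before each ethanol pairing. Friday post-test; score = post minus pre time on the ethanol side. One-way ANOVA with Tukey.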

Series [9] addresses Cannabinoid receptor 1 (Mus musculus) (UniProt P47746). Briefly: Antagonist activity at CB1 receptor in mouse Neuro2a cells assessed as forskolin-stimulated adenylyl cyclase activity at 1 uM after 15 mins by liquid scintillation spectrophotometry in presence of JWH-073. The format is functional, cell-based. An outline of the steps: as §1
The test system of series [10] is Mus musculus. The experiment in a line: Antagonist activity at CB1 receptor in Swiss mouse assessed as reduction in hypothermic effect at 10 mg/kg, ip administered 30 mins prior to JWH-073 addition. It is filed as functional, organism-based. Set-up: dose 10 mg/kg. An outline of the steps: (§4)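 Male NIH Swiss mice (25–30 g) with glass-encapsulated radiotelemetry probes implanted in the peritoneal cavity; at least 7 days of recovery, housed singly. Baseline recorded for at least 1 hr, then i.p. injection of drug or vehicle. […] Groups of 4–8. One-way ANOVA with Tukey.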

Series [11] concerns Mus musculus. Briefly: Toxicity in Swiss mouse assessed as reduction in body weight at 10 mg/kg, ip for 10 days. The settings on record: in vivo, 240 h. Set-up: dose 10 mg/kg, route intraperitoneal. The format is organism-based. The method in brief: as §3
In series [12] the target is T1, Cannabinoid receptor 2. Briefly: Agonist activity at human CB2 receptor transfected in CHO cells assessed as inhibition of forskolin-stimulated adenylyl cyclase activity after 15 mins by liquid scintillation spectrophotometry. The format is functional, cell-based. An outline of the steps:
as §1

The target of series [13] is Cannabinoid receptor 1 (Mus musculus, UniProt P47746). The experiment in a line: Agonist activity at CB1 receptor in mouse Neuro2a cells assessed as inhibition of forskolin-stimulated adenylyl cyclase activity after 15 mins by liquid scintillation spectrophotometry. The format is functional, cell-based. An outline of the steps:
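Neuro2A cells with endogenous CB1, plated overnight to 80–90% confluency, labelled 4 h at 37 °C with [3H]adenine (2.5 μCi/mL) plus 0.5 mM IBMX. Then 15 min at 37 °C in Krebs Ringer HEPES with 0.5 mM IBMX, 10 μM forskolin and compound (0.1 nM–10 μM; 10 μM for the screen) or 0.2% ethanol vehicle, in triplicate. HCl stop, alumina column. [3H]cAMP is given as % of vehicle.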

Series [14] relates to Mus musculus. The experiment in a line: Agonist activity at CB1 receptor in Swiss mouse assessed as hypothermic effect at 10 mg/kg, ip. The format is functional, organism-based. Set-up: dose 10 mg/kg. The method in brief: as §4

Cannabinoid receptor 2 (Mus musculus), sequence (P47936 whole entry): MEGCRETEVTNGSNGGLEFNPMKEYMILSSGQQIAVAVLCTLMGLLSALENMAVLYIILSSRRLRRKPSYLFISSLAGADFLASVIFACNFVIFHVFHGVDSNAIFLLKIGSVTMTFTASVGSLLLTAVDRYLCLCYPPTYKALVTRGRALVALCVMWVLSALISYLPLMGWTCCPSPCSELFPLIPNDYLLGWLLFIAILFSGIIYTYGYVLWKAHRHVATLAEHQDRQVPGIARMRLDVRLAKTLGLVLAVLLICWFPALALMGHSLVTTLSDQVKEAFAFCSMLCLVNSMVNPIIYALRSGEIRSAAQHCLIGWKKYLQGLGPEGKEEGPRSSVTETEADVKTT
T1 sequence (P34972 whole entry): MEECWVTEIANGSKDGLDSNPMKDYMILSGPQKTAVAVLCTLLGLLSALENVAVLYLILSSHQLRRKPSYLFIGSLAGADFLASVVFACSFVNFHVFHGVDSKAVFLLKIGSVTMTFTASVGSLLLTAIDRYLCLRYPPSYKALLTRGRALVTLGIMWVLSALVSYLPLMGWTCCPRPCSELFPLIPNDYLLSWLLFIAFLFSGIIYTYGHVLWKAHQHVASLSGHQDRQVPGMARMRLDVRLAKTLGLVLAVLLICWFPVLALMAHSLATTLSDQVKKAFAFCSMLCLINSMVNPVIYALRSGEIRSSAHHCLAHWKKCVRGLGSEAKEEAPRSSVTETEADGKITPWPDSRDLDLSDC
Cannabinoid receptor 1, sequence (P47746 whole entry): as the sequence (P47746 whole entry) above

By inhibition is commonly meant the relative decrease from the control value, in per cent. For `CCCCn1cc(C(=O)Cc2ccccc2)c2cccc(OC)c21`, the inhibition in series [1] was 34%; in series [3], 16%. Further, the Activity stood at 91% in series [2] and 69% in series [4].
As to `CCCCCCC(C)(C)c1ccc([C@@H]2C[C@H](O)CC[C@H]2CCCO)c(O)c1`, the inhibition in [1] came to 45%.
As for `CCCCn1cc(-c2cccc3ccccc23)c2cccc(OC)c21`, the inhibition in [1] was determined as 39%; in [3] it was 37%. Further, the Activity in series [2] is 97%; in series [4], 98%.
Regarding `CCCCn1cc(Cc2cccc3ccccc23)c2cccc(OC)c21`, the values for the inhibition in [1] and in series [3] were 18% and 33%, respectively. Further, in series [5], the outcome was inactive. In addition, the result in series [6], in series [8], in series [9] and in series [10] was Active. The Activity entry in series [7] is “Toxic”; in [2], 97%; in [4], 90%; in series [11] it was “Non-toxic”.
Turning to `CCCCn1cc(C(=O)Cc2ccc(OC)cc2)c2cccc(OC)c21`, the Activity is 64% in series [2] and 38% in series [4].
The corresponding values for `CCCCn1cc(C(=O)Cc2ccc(F)c(F)c2)c2cccc(OC)c21` are 80% and 41%.
`CCCCn1cc(C(=O)Cc2cccc3ccccc23)c2cccc(O)c21`: the Activity in [2] was 21%; in series [4] it was 37%.
With `CCCCn1cc(C(=O)Cc2ccccc2F)c2cccc(OC)c21`, the inhibition in series [1] worked out at 45%; in series [3], 1%. Also, the Activity came to 99% in [2] and 84% in series [4].
On to `Cc1c(C(=O)NN2CCCCC2)nn(-c2ccc(Cl)cc2Cl)c1-c1ccc(Cl)cc1` [RIMONABANT], for which the result in [6] and in series [8] was Active. Moreover, the Activity result in [7] and in series [11] was “Toxic” throughout.
As for `CCCCn1cc(C(=O)Cc2cccc(F)c2F)c2cccc(OC)c21`, the inhibition in [1] is 35%; in series [3], -6%. The Activity turned out to be 97% in series [2] and 80% in [4].
For the compound `CC1=CC[C@@H]2[C@@H](C1)c1c(O)cc(CC#CCCCNS(C)(=O)=O)cc1OC2(C)C`, the result in series [9] was Active.
As to `CCCCn1cc(-c2ccc3ccccc3c2)c2cccc(OC)c21`, the inhibition in series [1] is 16%; in [3] it was 20.8%. Further, in series [5], the outcome was inactive. Besides, the outcome in series [6], in series [8], in [9] and in series [10] was Active. Further, the Activity result in series [7] is “Toxic”; in [2], 91%; in [4] it was 82%; in series [11] it was “Non-toxic”.
In the case of `CCCCn1cc(C(=O)Cc2ccc(O)cc2)c2cccc(O)c21`, the Activity in [2] and in series [4] was 10% each time.
`CCCCn1cc(C(=O)c2cccc3ccccc23)c2cc(OC)ccc21`: the inhibition in series [1] amounted to 47%; in [3], 31%. In addition, the Activity in series [2] and in [4] was 90% in each case.
One may read the Ki as the equilibrium dissociation constant of an inhibitor or competing ligand from its target. The term IC50 denotes the point on the concentration scale where inhibition reaches its midpoint. As for `CCCCn1cc(C(=O)c2cccc3ccccc23)c2cccc(O)c21`, the inhibition amounted to 55% in series [1] and 38% in [3]. The figures for the Ki in [12] and in [13] were 78.3 nM and 24.2 nM, respectively. Besides, in series [13], the IC50 stood at 225 nM. In addition, the Activity is 90% in series [2] and 99% in series [4].
Regarding `CCCCn1cc(C(=O)Cc2cccc3ccccc23)c2cccc(OC)c21`, in series [1], the inhibition came out at 34%. Besides, the Activity in [2] was 91%; in [4], 81%.
Take `COc1cccc2c(C(=O)c3cccc4ccccc34)cn(CCN3CCOCC3)c12`: the values for the inhibition in series [1] and in series [3] were 39% and 37%, respectively. Also, the Activity in series [2] and in series [4] was 100% each time.
As to `CCCCn1cc(C(=O)Cc2ccccc2)c2cccc(O)c21`, the Activity came to 20% in series [2] and 21% in series [4].
On to `CCCCn1cc(C(=O)Cc2ccc(F)cc2)c2cccc(CC)c21`, for which the figures for the Activity in series [2] and in series [4] were 88% and 63%, respectively.
Regarding `CCCCn1cc(C(=O)c2ccc(F)cc2)c2cccc(OC)c21`, the results for the inhibition in series [1] and in series [3] were 45% and 38%, respectively. The Activity was 99% in series [2] and 84% in [4].
With `CCCCn1cc(C(=O)Cc2ccc(F)cc2)c2cccc(OC)c21`, the inhibition in [1] is -4%; in series [3] it was 22%. Further, the figures for the Activity in series [2] and in [4] were 80% and 55%, respectively.
Take `CCCCn1cc(C(=O)Cc2ccc(F)cc2)c2cccc(O)c21`: the Activity was 10% in series [2] and 29% in series [4].
On to `CCCCn1cc(C(=O)c2cccc3ccccc23)c2cccc(OC)c21`, for which the inhibition amounted to 51% in series [1] and 52% in series [3]. The Activity in [2] was 100%; in [4], 93%.
In the case of `CCCCn1cc(C(=O)c2cccc3ccccc23)c2ccccc21`, the Ki in [12] turned out to be 9.8 nM; in series [13] it was 12.9 nM. Moreover, the outcome in series [14] was Active.
`CCCCn1cc(C(=O)c2cccc3ccccc23)c2cc(O)ccc21`: the values for the inhibition in series [1] and in series [3] were 39% and 37%, respectively. Also, the Activity came to 91% in series [2] and 97% in series [4].
`CCCCn1cc(C(=O)Cc2cccc(F)c2)c2cccc(OC)c21`: the Activity in series [2] is 91%; in [4] it was 63%.
